The test system of this assay is hypothalamic‐pituitary‐adrenal (HPA) axis. The assay is described as follows: HPA axis endocrine markers. In kind it is in vivo, human. The procedure, abridged:
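Healthy young non-Japanese adults, open-label low-dose part. 0.7 or 2 mg was given as a single oral dose on day 1, then after a 6-day washout once daily. 0.4 mg was given once daily on days 1–14. 0.2 mg followed a 3 mg loading dose on day 1, days 2–14. Baseline urine endocrine markers were taken day –1. Urine cortisol came from first morning void. ACTH and DHEA-s were plasma. Follow-up sampling ran days 16–21 and day 28.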

As for `Cn1c(-c2ccc(C(N)=O)cc2F)nnc1C(C)(C)Oc1c(F)cc(Cl)cc1F` [ASP3662], the “effects on ACTH, DHEA‐s and 24‐hour total urine glucocorticoids” value (MAD part 2, low dose) was “activation of the HPA axis”. Further, the “effect on urine cortisol levels” value (despite full 11β‐HSD1 inhibition, part 2 low dose) is recorded as “no significant effects”.
